We go through 54 compounds from PubChem BioAssay AID624467 (The Scripps Research Institute Molecular Screening Center, 2012).

In all, about 360,000 compounds went through this assay and about 3,600 (1%) were called active. For the sample, actives were picked, then their nearest neighbours and some compounds at random. A number with no mark means an inactive call.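 The calls were made as follows: active = activation above the mean activation of all test compounds in the run plus 3 SD (cut at about 38% in these data); inactive = the rest.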

The target of this test is Trace amine-associated receptor 1 (Homo sapiens) (UniProt Q96RJ0). The test is described as follows: human TAAR1 agonists, primary screen, Fluo-8 calcium fluorescence, CHO RD-HGA16 cells (AID 624467). Conditions: CHO RD-HGA16 TAAR1, Fluo-8 calcium fluorescence; at 3 µM; hits give high values; vehicle wells 0%, saturating PEA agonist 100%. The procedure, abridged: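 Benchmarks: low control DMSO, high control PEA (EC100); System: CHO RD-HGA16 cells carrying human TAAR1 plus Gα16; Detection: Fluo-8 fluorescence, 5 s baseline then 140 s kinetic read; Schedule: 17-24 h plating, Fluo-8 75 min 37 °C, 30 min RT; Read-out basis: % activation from peak over basal fluorescence ratio, DMSO-to-PEA scaled.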
Trace amine-associated receptor 1 (Homo sapiens), sequence (Q96RJ0 whole entry, looked up): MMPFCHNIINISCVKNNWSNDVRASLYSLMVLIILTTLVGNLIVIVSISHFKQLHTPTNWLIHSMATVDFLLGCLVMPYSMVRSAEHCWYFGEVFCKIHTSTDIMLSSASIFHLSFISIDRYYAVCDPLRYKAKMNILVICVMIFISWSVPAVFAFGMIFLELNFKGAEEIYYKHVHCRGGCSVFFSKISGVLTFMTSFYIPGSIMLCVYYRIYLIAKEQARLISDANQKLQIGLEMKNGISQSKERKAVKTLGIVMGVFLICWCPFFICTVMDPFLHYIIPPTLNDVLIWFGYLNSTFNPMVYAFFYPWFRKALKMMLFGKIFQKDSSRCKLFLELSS
As for `O=C(NCCc1ccccc1)C(=O)NCC1OCCN1S(=O)(=O)c1cccs1` (centres undefined), the activation was 56.5% (active).
For `CCOc1ccc(OCCSc2nc3ccccc3n2CC(=O)O)cc1` the value was 3.64%; for `COC(=O)[C@H](Cc1ccccc1)NC(=O)N1CC(C)OC(C)C1` (some centres undefined), -0.71%.
For `Nc1ccn([C@@H]2O[C@H](C(=O)N[C@H]3CCCCNC3=O)[C@@H](O)[C@H]2O)c(=O)n1` the value was -0.44%; for `CN1C(=O)C(Br)(Br)CC1c1cccnc1` (centres undefined), 0.34%; for `Cc1cc(=O)oc2c(C)c(OCC(=O)NCCN3CCOCC3)ccc12`, 43.2% (active).
As for `CCOc1ccc(NC(=O)N2CC=C(n3c(=O)[nH]c4ccccc43)CC2)cc1`, the figure is 15.9%; as for `O=C(NCCCN1CCCCC1)c1ccc2c(c1)NC(=O)C(N1CCOCC1)S2` (centres undefined), 3.95%.
In the case of `O=C(Cn1nnc(-c2ccccc2)n1)N/N=C/c1ccc(-c2ccc(Cl)cc2)o1`, the activation was -0.07%.
As for `COc1cccc(CNC(=O)c2nnn(CC(=O)Nc3cc(Cl)ccc3C)c2N)c1`, the figure is 2.23%.
`O=C1CC(c2ccccc2)C(c2ccccc2)=NN1` (centres undefined): the activation was 2.78%.
As for `O=C1CCCN2N=C(SCC(=O)Nc3ccc(Br)cc3)SC2=N1`, the figure is 46.4% (active); as for `O=C1N[C@@H](c2ccccc2)COC(=O)[C@H](Cc2ccc(F)cc2)C/C=C\C[C@@H]1CC(=O)N(CCO)Cc1ccccc1`, 18.8%; as for `O=[N+]([O-])c1ccc2[nH]c3c(c2c1)CCCC3O` (centres undefined), 2.87%.
Consider `CN(C)CCCNC(=S)N1CCN(c2nc(-c3ccccc3)cs2)CC1`, for which the activation was 3.41%.
For the compound `COc1ccccc1CCn1cnc(-c2ccccc2)c1C(C)C`, the activation was 8.43%.
As for `Cc1nc(C(=O)Nc2ccc(Cl)cc2)sc1C1(C)CC(c2ccccc2)=NO1` (centres undefined), the figure is 5.24%; as for `c1ccc(C2CNCc3c2ccc2ccccc32)cc1` (centres undefined), 82% (active); as for `CC(C)c1ccc(S(=O)(=O)NC2CCCC2)cc1`, 1.12%.
As for `C[C@H]1CN([C@@H](C)CO)S(=O)(=O)c2ccc(Br)cc2O[C@H]1CN(C)C(=O)c1cnccn1`, the figure is 1.33%.
As for `CCN(c1ccccc1)S(=O)(=O)c1cccc(C(=O)NCc2ccccc2CN2CCOCC2)c1`, the figure is 5.65%; as for `CCOC(=O)N1CCN(C(=O)c2ccccc2SCC(=O)NCC2CCCCC2)CC1`, 2.29%.
Consider `CCCCN1C(=O)C(CC(=O)NC(c2ccccc2)c2ccccc2)CC(C(=O)N2CCOCC2)=C1C` (centres undefined), for which the activation was 0.19%.
As for `COC(=O)C1=C(C)N(Cc2cccc(C(F)(F)F)c2)C(=NCc2cccc(C(F)(F)F)c2)NC1c1ccccc1C(F)(F)F` (centres undefined), the figure is -0.1%.
As for `O=C(/C=C(O)/C=C/c1ccc(O)cc1)/C=C/c1ccc(O)cc1`, the figure is 63.8% (active); as for `CC1CCCCN1C(=S)NCc1ccccc1` (centres undefined), 5.09%.
For `FC(F)(F)c1ccc(-n2cn[nH]c2=S)cc1` the value was 0.73%; for `CC(=O)c1ccc(N2CCN(C(=O)c3ccc(Cl)c(S(=O)(=O)NC4CC4)c3)CC2)c(F)c1`, 5.24%.
On to `Nc1nc2c(ncn2[C@@H]2O[C@H](C(=O)N[C@@H](Cc3ccccc3)C(=O)NCc3ccccc3)[C@@H](O)[C@H]2O)c(=O)[nH]1`, for which the activation was 5.02%.
On to `C[C@H](CO)N1C[C@H](C)[C@@H](CN(C)C(=O)Nc2ccccc2F)OCc2cn(nn2)CCCC1=O`, for which the activation is 0.9%.
For `O=C(NCCc1ccccc1)/C(=C\c1ccc([N+](=O)[O-])cc1)NC(=O)c1ccccc1` the value was 50.3% (active); for `CCCn1nc2cc(C(=O)NCc3ccccc3)ccc2c1OCC`, 3.65%.
For `Oc1ccc2ccc3cccc[n+]3c2c1` the value was 152% (active).
As for `CC(C)[C@H](NC(=O)N1CCn2c1nc1ccccc12)C(=O)NCc1ccc2c(c1)OCO2`, the figure is 3.58%; as for `Cc1cc(CN(C)C(=O)c2cc(COc3ccc(C)c(C)c3)on2)n[nH]1`, 2.87%.
Turning to `COC(=O)[C@]12C[C@H](CC(=O)N3CCN(C(=O)C4CC4)CC3)C(=O)N(Cc3ccc4c(c3)OCO4)C1=C[C@H](C(C)(C)C)O[C@@H]2C`, the activation is 1.35%.
For `CCCCn1c(-c2cccc(C)c2)nc2cc3[nH]c(=O)c(C(C)C)nc3cc21` the value was 14.7%; for `Cc1cccc(C)c1NC(=O)N1CC(C)OC(C)C1` (centres undefined), 41.9% (active).
On to `COc1cccc(CNc2nc(NCc3ccccc3OC)nc3ccsc23)c1`, for which the activation was 3.04%.
For `COc1ccc(NS(=O)(=O)c2ccc(NC(=S)NC(=O)CC(C)C)cc2)cc1` the value was 42.2% (active); for `O=C1CC(c2ccccc2)CC(O)=C1C=NCCN1CCOCC1` (centres undefined), 2.73%.
For `CC(C)N(Cc1nnc(-c2ccccc2Br)o1)C(=O)c1cc(Cl)nc2ccccc12` the value was 4.53%.
As for `COCCNC(=S)N(C)[C@H]1C[C@H]2c3[nH]c4ccccc4c3CCN2C[C@H]1[C@H](C)O`, the figure is 3.21%.
On to `Cc1ccc(CNC(=O)Nc2nnc([C@H]3C[C@H](O)[C@@H](CO)O3)s2)cc1`, for which the activation is 0.94%.
For `CC(Oc1ccc(Cl)cc1)C(=O)Nc1ncccn1` (centres undefined) the value was -0.09%.
As for `CN1C(=O)C2CC(O)C(SC3CC4C(=O)N(C)C(=O)C4CC3O)CC2C1=O` (centres undefined), the figure is -0.78%; as for `O=C(NCCOc1ccccc1F)Nc1ccc(Br)cc1`, 12%.
As for `CCOC(=O)c1cc(-c2ccc(Cl)s2)nc2c1c(C)nn2C`, the figure is 12.8%; as for `O=C(Nc1ccc(F)cc1)Nc1nnc([C@H]2C[C@H](O)[C@@H](CO)O2)s1`, 45% (active).
For the compound `Cc1ccc(NC(=O)CN(C)C(=O)c2ccc(Cl)c(S(=O)(=O)NCc3ccco3)c2)cc1`, the activation is 1.71%.
As for `Clc1cccc2c1C1CC2CCN1Cc1ccccc1` (centres undefined), the figure is -1.9%.
As for `C#CCOc1ccc(/C=C2/C(=O)NN(c3ccccc3)C2=O)cc1OC`, the figure is 52.3% (active); as for `CCC(C)C(CO)NC(=O)/C=C/[C@H]1O[C@@H](n2cnc3c(NC(=O)c4ccccc4)ncnc32)[C@H](O)[C@@H]1O` (some centres undefined), 2.69%.
As for `CCn1nnc(NC(=O)c2cc(Cl)c(OC)c(Cl)c2)n1`, the figure is 5.93%.
